Columns and labels:
[1] = folding enthalpy; higher = less favourable; fluorescence melt of hairpins on a sequencing array, two-state fit; settings: sodium 0.088 M
Procedure, shortened: (§1)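 Hairpins were imaged by Cy3 fluorescence on a sequenced MiSeq flow cell with annealed Cy3 and quencher oligos, in 50 mM Na-HEPES pH 8.0, 25 mM NaCl, in 2.5 °C steps up to 60 °C. Bootstrapped two-state fits of normalised signals gave melting temperature and folding enthalpy. Four replicates were combined by inverse variance, and fitted temperatures were raised by 9.35 °C to match UV melts.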

[2] = melting temperature; fluorescence melt of hairpins on a sequencing array, two-state fit, raised by 9.35 °C to match UV melts; settings: sodium 0.088 M
Procedure, shortened: as §1

| Sequence | folding enthalpy [1] [kcal/mol] | Tm [2] [°C] |
| --- | --- | --- |
| GCAAAGGGAAACTTTTGC (((((.(....).))))) | -26.8 | 41 |
| GCAAATCGAAAGATGTGC (((.(((....))).))) | -28.3 | 48.8 |
| GCAACACGAAAGTGTGC (((.(((....)))))) | -19 | 60.2 |
| GCAACAGAAATGTTGC ((((((....)))))) | -40.1 | 56.6 |
| GCAACCGAAAGGTACTGC ((((((....)))..))) | -13.9 | 33.5 |
| GCAACCGAAAGGTATGC ((((((....))).))) | -26.4 | 50.3 |
| GCAACCGAAAGGTCATGC ((((((....)))..))) | -13 | 32.3 |
| GCAACCGAAAGGTCCTGC ((((((....)))..))) | -9.82 | 27.9 |
| GCAACCGAAAGGTGATGC ((((((....)))..))) | -18.5 | 43.2 |
| GCAACCGAAAGGTTGTGC ((((((....)))..))) | -20.5 | 65.7 |
| GCAACCGGAAACGGCTGC (((.(((....))).))) | -40.9 | 53 |
| GCAACCGGAAACGGTTAC (.(((((....))))).) | -12.4 | 41.2 |
| GCAACGCGAAAGCAATGC (((..((....))..))) | -11.1 | 40.6 |
| GCAACGCGAAAGCAGTGC (((..((....))..))) | -13.3 | 52.1 |
| GCAACGCGAAAGCATAGC ((.(.((....)).).)) | -9.72 | 37.5 |
| GCAACGCGAAAGCATTGC ((((.((....)).)))) | -27.3 | 59.7 |
| GCAACGCGAAAGCGAAGC ((..(((....)))..)) | -12.9 | 44.9 |
| GCAACGCGAAAGCGCTGC (((.(((....))).))) | -37.9 | 57.8 |
| GCAACGCGAAAGCGGAGC ((..(((....)))..)) | -24.5 | 63.9 |
| GCAACGCGAAAGCGGCGC ((..(((....)))..)) | -26.6 | 66.7 |
| GCAACGCGAAAGCGTAGC ((.((((....)))).)) | -17.6 | 61.9 |
| GCAACGCGAAAGCTTTGC ((((.((....)).)))) | -27.4 | 55.5 |
| GCAACGGAAACGTTGC ((((((....)))))) | -32.6 | 68.3 |

| Sequence | folding enthalpy [1] [kcal/mol] | Tm [2] [°C] |
| --- | --- | --- |
| GCAACGGGAAACCGCTAC (.(.(((....))).).) | -9.4 | 28.3 |
| GCAACGGGAAACCGTCAC (..((((....))))..) | -11.2 | 27.1 |
| GCAACGGGAAACTGTTGC (((((.(....).))))) | -40.8 | 55.6 |
| GCAACTCGAAAGAGGTGC (((.(((....))).))) | -40.6 | 65.5 |
| GCAACTGGAAACAGTTAC (.(((((....))))).) | -14.5 | 36.3 |
| GCAAGACCGAAAGGTTGC (((..(((....)))))) | -22.6 | 48.2 |
| GCAAGACGAAAGTCTGC (((.(((....)))))) | -26.7 | 57.7 |
| GCAAGATCGAAAGATTGC (((..(((....)))))) | -21.3 | 38 |
| GCAAGCCGAAAGGCATGC (((.(((....))).))) | -24.9 | 64 |
| GCAAGCGAAAGCTCTTGC ((((((....)))..))) | -16.1 | 43.6 |
| GCAAGCGAAAGCTTTGC ((((((....))).))) | -21 | 53.7 |
| GCAAGCGGAAACACTTGC (((((.(....).))))) | -46.6 | 48.3 |
| GCAAGCGGAAACGCTCAC (..((((....))))..) | -9.17 | 30.5 |
| GCAAGCGGAAACGCTTAC (.(((((....))))).) | -13.4 | 41.2 |
| GCAAGGAAACTTGC (((((....))))) | -26.6 | 53.3 |
| GCAAGGCGAAAGCAATGC (((..((....))..))) | -16 | 41.3 |
| GCAAGGCGAAAGCACTGC (((..((....))..))) | -19.7 | 46.7 |
| GCAAGGCGAAAGCATGGC ((.(.((....)).).)) | -18 | 47.8 |
| GCAAGGCGAAAGCCAAGC ((..(((....)))..)) | -13.8 | 50.1 |
| GCAAGGCGAAAGCCACGC ((..(((....)))..)) | -14.6 | 47.1 |
| GCAAGGCGAAAGCCGGGC ((..(((....)))..)) | -20.9 | 65.5 |
| GCAAGGCGAAAGCGATGC (((..((....))..))) | -11.4 | 53.4 |
| GCAAGGCGAAAGCGCTGC (((..((....))..))) | -17.3 | 50.2 |

— the array DNA melting data of Ke et al. (doi:10.1101/2024.01.08.574731)
